zVAD death inh = blocks zVAD induced death of L929 cells; hit rate 0.38% among 220,000; viability rescue, % at 10 µM; L929 zVAD necroptosis rescue, ATP luminescence, 24 h; with zVAD 60 µM;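 active = activation, scaled between plate controls, above about 75%, limit read from the data; inactive = activation under that limit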;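 note: 0% = zVAD with DMSO and 100% = DMSO alone without zVAD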
Autophagy HCS = alters autophagy in cells; MEF GFP-LC3 puncta imaging; test concentration mostly 10 µM; calls only at 10 µM (by protocol); hit rate 0.98% among 190,000; AID 463193;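 active = percentage of spot-positive cells more than 3 SD above its plate mean, without a fluorescence outlier flag or 80% toxicity; inconclusive = no clear call, values can overlap the other calls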;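 note: spot-positive cell cutoff set from DMSO-treated cells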
Furin inh = human furin inhibition. P09958. purified furin, fluorogenic substrate cleavage. inhibition, % at 20 µM or 30 µM. hit rate 0.061% among 220,000; in the data active = inhibition above about 25%
Target sequence (P09958 108-714 limits assumed): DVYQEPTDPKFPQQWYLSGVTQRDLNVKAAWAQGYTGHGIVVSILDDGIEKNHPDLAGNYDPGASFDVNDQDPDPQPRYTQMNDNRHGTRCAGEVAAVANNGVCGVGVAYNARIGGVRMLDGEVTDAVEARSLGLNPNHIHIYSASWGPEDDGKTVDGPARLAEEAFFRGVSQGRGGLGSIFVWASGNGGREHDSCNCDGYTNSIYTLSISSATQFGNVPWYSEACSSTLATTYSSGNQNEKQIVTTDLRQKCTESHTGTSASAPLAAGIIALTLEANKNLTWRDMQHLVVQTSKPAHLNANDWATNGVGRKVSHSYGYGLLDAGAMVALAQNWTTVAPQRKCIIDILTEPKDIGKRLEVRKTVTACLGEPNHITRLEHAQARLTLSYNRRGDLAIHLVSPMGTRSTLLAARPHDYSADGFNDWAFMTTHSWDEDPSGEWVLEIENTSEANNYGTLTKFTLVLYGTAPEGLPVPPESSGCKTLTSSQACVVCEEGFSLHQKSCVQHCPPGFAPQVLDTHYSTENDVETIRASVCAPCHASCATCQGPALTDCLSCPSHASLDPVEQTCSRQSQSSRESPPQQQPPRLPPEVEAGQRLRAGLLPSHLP
HSV augment = HSV replication enhancement; maximum fold increase; HSV replication augmentation in cells, fold increase; hit rate 0.005% among 220,000; in the data active = maximum fold increase above about 1.5; inconclusive = no clear call, values can overlap the other calls; tested in PC3 cells
TNF necrop inh = blocks TNF-alpha induced death of Jurkat FADD-/- cells. Jurkat FADD-/- TNF necroptosis rescue, ATP luminescence, 24 h; 0 = TNF only, 100 = no-TNF cells. activation (protection from cell death), % at 10 µM. hit rate 0.068% among 220,000. AID 463075;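 active = activation, meaning protection from cell death, of at least 50% relative to plate controls; inactive = activation below 50%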;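 note: necroptosis triggered by 40 ng/mL TNF-alpha added together with compound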
Dynein transport = dynein cargo transport inhibition; 3617.4 mouse cells, GR-EGFP nuclear translocation imaging; test concentration mostly 20 µM; stimulated with dexamethasone, 1 µM; active compounds read low; z-score, hits read low; hit rate 0.47% among 220,000; AID 1381;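 active = plate z-score of nuclear minus cytoplasmic receptor signal below a set negative limit, without overly bright fluorescence or cell loss, cut at about -3.5 in these data, passing the limit was not always enough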;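 note: z-score of nuclear minus cytoplasmic ring GR-EGFP intensity difference per well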
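Medium: Induction medium lacking tetracycline, stripped serum | Probe or stimulus: 1.0 µM final dexamethasone stimulus | Schedule: 48 h induction, then 1 h compound, then 30 min agonist, 37 °C | Signal: Automated 10x imaging of fixed Hoechst-stained cells | Evaluation: Per-cell GR-EGFP intensity, nucleus versus surrounding cytoplasmic ring, well-averaged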
Dynein inh conf = dynein cargo transport inhibition, confirmation. shares compounds with Dynein transport. 3617.4 GR-EGFP nuclear translocation imaging, dexamethasone-induced. calls only at 20 µM. hit rate 69% among 1,000;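 active = inhibition of receptor movement into the nucleus at or above a set limit in both runs, with normal cell brightness and cell count; inconclusive = limit reached in only one run, brightness and count normal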;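 note: dexamethasone at 1 µM final in well for 30 min; nuclear minus cytoplasmic GR-EGFP mean intensity difference in channel 2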
The depositor's hits bear a star; i = inactive; ? = inconclusive; . = no result given; + = active, no number. Sampled rows, rich in hits. Any-hit rate of the full collection: about 1.8%.

SMILES | zVAD death inh | Autophagy HCS | Furin inh | HSV augment | TNF necrop inh | Dynein transport | Dynein inh conf
Cc1ccc(C(=O)Nc2cccc(C(F)(F)F)c2)cc1NC(=O)c1ccno1 | 74.2 | . | 3.9 | i | -0.5 | 0.426 | .
CC1=CC(=O)C(C(C)C)=CC1=NC(=O)c1ccc(C)cc1 | 44.2 | i | -16.8 | i | 2.8 | -4.93* | ?
CS(=O)(=O)c1ccc(S(=O)CC(=O)OCc2ccccc2)c([N+](=O)[O-])c1 (stereo not given) | 24.3 | i | -21.0 | i | -16.0 | -5.57 | +
Cc1ccc(SC(=O)c2c(C)noc2-c2cc(C)on2)cc1 | 3.2 | . | -8.1 | i | -23.7 | -5.08* | +
O=C(NCC1CCCO1)C1CCN(S(=O)(=O)N2CCCC2)CC1 (stereo not given) | 0.3 | i | -1.2 | i | -2.5 | 0.363 | .
Cc1ccc(C(=O)O)cc1NC(=S)NC(=O)c1ccc([N+](=O)[O-])c(C)c1 | 2.2 | i | -22.5 | i | -0.4 | -0.665 | .
O=S(=O)(CCSc1nc2ccccc2o1)c1nc2ccccc2s1 | -0.2 | + | -12.3 | i | -18.8 | -4.07* | +
O=C(NCc1cccnc1)/C(=C\c1ccc(-c2cccc(Cl)c2)o1)S(=O)(=O)c1ccccc1 | 0.7 | i | -16.6 | i | -14.6 | -4.3* | +
COC(=O)c1cc(=O)n(CCc2ccccc2F)c(=Nc2ccc(F)c(Cl)c2)s1 | -0.6 | i | -13.3 | i | -1.5 | -4* | +
Cc1ccc2c(CN3CCOCC3)cc(=O)oc2c1 | 1.5 | . | 7.8 | i | 3.1 | 2.02 | .
Cc1cc(C(=O)NNC(=S)Nc2ccccc2)nn1C | 19.6 | i | -23.2 | i | 0.5 | 0.155 | .
CCC(=O)Oc1ccc(NC(=O)CSCc2ccccc2)cc1 | 0.8 | i | -29.8 | i | 1.9 | 0.455 | .
C/C(CCc1oc2ccccc2c1-c1ccc(C)o1)=N/O | 1.2 | i | -12.0 | i | -1.9 | -1.06 | .
Cc1cc2c(cc1C)NC(CC(=O)NCc1ccccc1)C(=O)N2 (stereo not given) | 2.3 | i | -15.7 | i | -0.2 | -3.69 | i
COc1ccc(C(=O)c2ccc(CC(=O)O)s2)cc1 | 1.2 | i | -13.4 | i | 0.0 | -0.147 | .
Cc1ccc(F)cc1NC(=O)Nc1cc(C(C)(C)C)nn1C | 34.4 | . | -19.9 | i | 6.4 | 0.141 | .
Cn1ccnc1Sc1cc(NCCCO)c([N+](=O)[O-])c2nonc12 | 44.1 | i | -5.8 | i | -14.1 | -4.9* | +
O=C(NC(=S)Nc1ccc(-c2ccc(CO)o2)cc1)c1cccs1 | 5.2 | i | -7.4 | i | 2.6 | -6.62* | i
CCN(CC)c1ccc(/C=C2/SC(=O)N(C(C)C)C2=O)o1 | 1.5 | ? | -16.4 | i | 1.7 | -4.02 | +
CS(=O)(=O)N1CCC(C(=O)NCc2ccc(F)cc2)CC1 | 1.1 | i | -29.6 | i | 0.0 | 0.564 | .
CCCNC(=O)c1nnsc1S(=O)c1ccc(Cl)cc1 (stereo not given) | 0.2 | i | -24.9 | i | -19.2 | -4.76* | +
CCN(CC)c1ccc(/C=N/NC(=O)C(O)(c2ccccc2)c2ccccc2)o1 | 0.5 | i | -12.2 | i | 3.2 | -4.86* | i
CCNc1ccc(Br)cc(C(=O)/C=C/c2c(Cl)cccc2Cl)c1=O | 16.9 | + | -12.9 | i | -7.4 | -5.6 | +
C=CCO/N=C(/C)c1ccc(Oc2cnccn2)cc1 | -0.5 | i | -18.0 | i | -0.7 | 0.24 | .
N/C(=N\OC(=O)c1ccc(Cl)cc1)c1[nH]ncc1Br | 0.1 | . | -7.5 | i | 3.6 | -0.372 | .
Cc1ccc(NC(=O)c2cc3ccccc3o2)cc1S(=O)(=O)N(C)C | 0.7 | i | -12.2 | i | -2.5 | -0.931 | .
Cc1cc(N2CCC(C)CC2)c(F)cc1[N+](=O)[O-] | -0.2 | i | -20.5 | i | -5.5 | 0.015 | .
Cc1cc(Cl)n2c(nc3ccccc32)c1C#N | -2.8 | i | -25.5 | i | -18.1 | -5.22* | +

Screens deposited in PubChem by several laboratories.
